According to ChEMBL document CHEMBL1127357, “Synthesis and biochemical evaluation of a series of aminoflavones as potential inhibitors of protein-tyrosine kinases p56lck, EGFr, and p60v-src” (J Med Chem, 1994):

Tests used:
[1] = molecular target: Tyrosine-protein kinase Lck (Bos taurus); experiment: In vitro inhibition of protein-tyrosine activity of p56lck enzyme in presence of 50 uM ATP
[2] = molecular target: Epidermal growth factor receptor (Homo sapiens, UniProt P00533); experiment: Inhibition of in vitro activity of EGFr enzyme from A431 cells in presence of 5 uM ATP; assay type: cell-based, A-431
Chain of Epidermal growth factor receptor (P00533 whole entry): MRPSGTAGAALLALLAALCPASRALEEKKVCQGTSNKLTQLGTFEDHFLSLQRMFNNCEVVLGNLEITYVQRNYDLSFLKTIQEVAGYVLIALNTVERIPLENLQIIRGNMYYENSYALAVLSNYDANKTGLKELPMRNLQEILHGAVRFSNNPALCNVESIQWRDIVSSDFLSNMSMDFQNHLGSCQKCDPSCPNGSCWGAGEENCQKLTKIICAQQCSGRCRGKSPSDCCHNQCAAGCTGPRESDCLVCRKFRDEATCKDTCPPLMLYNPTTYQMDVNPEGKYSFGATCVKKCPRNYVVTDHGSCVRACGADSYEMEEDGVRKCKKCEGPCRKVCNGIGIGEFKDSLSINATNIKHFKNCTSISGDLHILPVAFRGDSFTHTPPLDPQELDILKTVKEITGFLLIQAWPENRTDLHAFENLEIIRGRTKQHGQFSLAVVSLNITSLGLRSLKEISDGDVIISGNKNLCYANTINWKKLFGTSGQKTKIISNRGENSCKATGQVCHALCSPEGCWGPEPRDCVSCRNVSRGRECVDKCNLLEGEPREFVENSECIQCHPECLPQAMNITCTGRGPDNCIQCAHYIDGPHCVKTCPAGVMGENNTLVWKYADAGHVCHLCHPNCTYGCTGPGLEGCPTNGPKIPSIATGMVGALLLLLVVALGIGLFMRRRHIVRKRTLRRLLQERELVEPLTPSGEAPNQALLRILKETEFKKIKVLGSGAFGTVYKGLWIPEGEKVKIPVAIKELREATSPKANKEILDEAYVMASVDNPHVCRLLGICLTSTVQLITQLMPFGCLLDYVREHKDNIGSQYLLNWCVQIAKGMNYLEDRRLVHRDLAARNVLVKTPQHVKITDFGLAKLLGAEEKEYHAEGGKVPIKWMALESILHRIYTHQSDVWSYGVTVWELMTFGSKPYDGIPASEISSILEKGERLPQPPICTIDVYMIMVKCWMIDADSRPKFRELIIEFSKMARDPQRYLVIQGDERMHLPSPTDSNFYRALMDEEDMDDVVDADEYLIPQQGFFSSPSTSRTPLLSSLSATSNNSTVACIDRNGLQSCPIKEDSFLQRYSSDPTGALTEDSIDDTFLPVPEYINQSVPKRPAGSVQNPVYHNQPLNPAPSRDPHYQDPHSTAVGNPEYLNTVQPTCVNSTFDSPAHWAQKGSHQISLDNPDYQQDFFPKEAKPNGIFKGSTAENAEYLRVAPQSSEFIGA
Outline: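 EGFr from human A431 shed membrane vesicles, solubilised in 4% Triton X-100/10% glycerol; 10 μg vesicle protein. Buffer 20 mM HEPES pH 7.4, 15 mM MgCl2, 4 mM MnCl2, 0.02% BSA, 5 μM [32P]ATP, 25 μg Glu:Ala:Tyr (6:3:1) copolymer, 250 ng EGF. 10 min at room temperature; TCA/pyrophosphate quench, filter wash, scintillation counting; autophosphorylation controls included.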

For Nc1ccc(-c2cc(=O)c3cc(O)cc(N)c3o2)cc1, the IC50 [1] was 117 µM and the IC50 [2] was over 100 µM.

Nc1ccc(-c2cc(=O)c3cc(N)cc(N)c3o2)cc1 gave an IC50 [1] of 106 µM and an IC50 [2] of over 100 µM.

Compound Nc1ccc(-c2cc(=O)c3cc(N)ccc3o2)cc1 has an IC50 [1] of 103 µM and an IC50 [2] of 8.7 µM.

Compound O=c1cc(-c2ccc([N+](=O)[O-])cc2)oc2cc(O)c([N+](=O)[O-])cc12 has an IC50 [1] of over 2000 µM.

COc1cc(N)c2oc(-c3cccc(N)c3)cc(=O)c2c1 was tested, and the IC50 [2] was over 100 µM.

Nc1ccc(-c2cc(=O)c3ccc(O)c(N)c3o2)cc1 showed an IC50 [1] of 328 µM and an IC50 [2] of over 100 µM.

For Nc1ccc(-c2cc(=O)c3c(O)ccc(N)c3o2)cc1, the IC50 [1] was 326 µM and the IC50 [2] was over 100 µM.

Compound Nc1ccc(-c2cc(=O)c3c(N)c(O)c(N)cc3o2)cc1 has an IC50 [1] of 18 µM and an IC50 [2] of over 100 µM.

Compound COc1cc([N+](=O)[O-])c2oc(-c3ccc([N+](=O)[O-])cc3)cc(=O)c2c1 has an IC50 [1] of over 2000 µM.

With Nc1cccc(-c2cc(=O)c3cc(N)c(O)cc3o2)c1 the IC50 [1] was 502 µM and the IC50 [2] was over 100 µM.

Compound Nc1cccc(-c2cc(=O)c3cc(N)ccc3o2)c1 has an IC50 [1] of 200 µM and an IC50 [2] of over 100 µM.

In the case of O=c1cc(-c2ccc([N+](=O)[O-])cc2)oc2c([N+](=O)[O-])cc(O)cc12, the IC50 [1] is reported as over 2000 µM.

With COc1ccc(N)c2oc(-c3ccc(N)cc3)cc(=O)c12 the IC50 [2] was over 100 µM.

In the case of Nc1ccc(-c2cc(=O)c3cc(N)c(O)c(N)c3o2)cc1, the IC50 [1] is reported as 754 µM and the IC50 [2] is reported as over 100 µM.

With COc1ccc([N+](=O)[O-])c2oc(-c3ccc([N+](=O)[O-])cc3)cc(=O)c12 the IC50 [1] was over 2000 µM.

Compound Nc1ccc(-c2cc(=O)c3c(O)c(N)ccc3o2)cc1 has an IC50 [1] of 223 µM and an IC50 [2] of over 100 µM.

O=c1cc(-c2ccc([N+](=O)[O-])cc2)oc2ccc([N+](=O)[O-])c(O)c12 showed an IC50 [1] of over 2000 µM.

With COc1cc(N)c2oc(-c3ccc(N)cc3)cc(=O)c2c1 the IC50 [1] was 382 µM and the IC50 [2] was over 100 µM.

In the case of Nc1ccc(-c2cc(=O)c3cccc(N)c3o2)cc1, the IC50 [1] is reported as 123 µM and the IC50 [2] is reported as over 100 µM.

O=c1cc(-c2ccc([N+](=O)[O-])cc2)oc2c([N+](=O)[O-])c(O)ccc12 was tested, and the IC50 [1] was 1880 µM.

With O=c1cc(-c2ccc([N+](=O)[O-])cc2)oc2c([N+](=O)[O-])ccc(O)c12 the IC50 [1] was over 2000 µM.

Work on Nc1cccc(-c2cc(=O)c3c(N)c(O)c(N)cc3o2)c1 yielded an IC50 [1] of 46 µM and an IC50 [2] of 7.8 µM.

For O=c1cc(-c2ccc([N+](=O)[O-])cc2)oc2c([N+](=O)[O-])cccc12, the IC50 [1] was over 2000 µM.

Nc1ccc(-c2cc(=O)c3cc(N)c(O)cc3o2)cc1 was tested, and the IC50 [1] was 141 µM and the IC50 [2] was 14.1 µM.

O=c1cc(-c2ccc([N+](=O)[O-])cc2)oc2ccc([N+](=O)[O-])cc12 was tested, and the IC50 [1] was over 2000 µM.
